Consider 3 compounds from ChEMBL document CHEMBL1133659, “3,4-dihydro-2(1H)-quinolinone as a novel antidepressant drug: synthesis and pharmacology of 1-[3-[4-(3-chlorophenyl)-1-piperazinyl]propyl]-3,4- dihydro-5-methoxy-2(1H)-quinolinone and its derivatives” (J Med Chem, 2000).

Values joined by “and” are separate entries in the source; they are usually repeats but may differ in a detail not shown here. Equal entries are not always repeated.

Format in all cases: functional
The species entered for assay [1] is Mus musculus. The assay is described as follows: Effect on recovery time for coma induced in mice by cerebral concussion (control group). Put shortly:
(§1)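 Groups of 10 mice received compound orally 1 h before head concussion, at 100 mg/kg unless another dose is noted. Vehicle was 0.5% gum arabic in saline, and controls received vehicle alone. The read-out was time to reappearance of the righting reflex (mean ± SE s), expressed as % of control. Two-tailed t-test was used.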

The species entered for assay [2] is Mus musculus. Description: Effect on recovery time for coma induced in mice by cerebral concussion (treated group). The procedure, abridged:
as §1

Assay [3] has as its system Mus musculus. Description: Effect on the time required for recovery from coma induced in mice by cerebral concussion at the dose of 10 mg/kg po. The procedure, abridged:
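In the concussion-coma test in mice (n = 10), compound was given orally 1 h before concussion, and antagonists were pre-dosed 15 min to 1 h before the test compound. The read-out was time to recovery of the righting reflex as % of control. Statistics were two-tailed t-test versus control and one-way ANOVA with Dunnett's test versus the treated group.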

The subject of assay [4] is Mus musculus. Description: Effect on Immobility Time in the Forced-Swimming Test in Mice at the dose of 0 mg/kg po. Put shortly:
(§2)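 Mice, 8 per group. Dosing was oral, either as a single dose 1 h before testing on day 2 or repeated once daily for 4 days. Each mouse swam 6 min in a cylinder with 6 cm of water at 22-23 °C, and immobility was scored over the last 4 min. Results are mean ± SE seconds and % of control, analysed by one-way ANOVA with Dunnett's test.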

The species entered for assay [5] is Mus musculus. Description: Effect on the sleeping time of mice before halothane load (control group). Put shortly:
(§3)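 Groups of 10 mice received compound orally 1 h before testing, at 100 mg/kg unless another dose is noted. Vehicle was 0.5% gum arabic in 0.9% saline, and controls received vehicle alone. Mice were exposed to 4% halothane in air at 2 L/min. Sleeping time ran from loss to recovery of righting reflex (mean ± SE s), expressed as % of control. Two-tailed t-test was used.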

Assay [6] concerns Mus musculus. Description: Effect on Immobility Time in the Forced-Swimming Test in Mice at the dose of 10 mg/kg po. The procedure, abridged:
as §2

Assay [7] has as its system Mus musculus. The assay is described as follows: Effect on Immobility Time in the Forced-Swimming Test in Mice at the dose of 1 mg/kg po. Put shortly: as §2
Assay [8] concerns Mus musculus. The assay is described as follows: Effect on the sleeping time of mice anesthetized with halothane (treated group) (30 mg/kg). Put shortly: as §3
In assay [9] the test system is Mus musculus. Description: Effect on Immobility Time in the Forced-Swimming Test in Mice at the dose of 0 mg/kg po for repeated administration. The procedure, abridged:
as §2

The subject of assay [10] is Mus musculus. The assay is described as follows: Effect on Immobility Time in the Forced-Swimming Test in Mice at the dose of 0 mg/kg po for single administration. Put shortly: as §2
For assay [11], the system named is Mus musculus. The assay is described as follows: Effect on Immobility Time in the Forced-Swimming Test in Mice at the dose of 10 mg/kg po for repeated administration. Put shortly: as §2
For assay [12], the system named is Mus musculus. Description: Effect on Immobility Time in the Forced-Swimming Test in Mice at the dose of 10 mg/kg po for single administration. The procedure, abridged:
as §2

Assay [13] concerns Mus musculus. The assay is described as follows: Effect on Immobility Time in the Forced-Swimming Test in Mice at the dose of 30 mg/kg po for repeated administration. The procedure, abridged:
as §2

Assay [14] concerns Mus musculus. Description: Effect on Immobility Time in the Forced-Swimming Test in Mice at the dose of 30 mg/kg po for single administration. The procedure, abridged: as §2

With `Cc1ccccc1NC(=N)Nc1ccccc1C`, the RRT in the assay listed under Mus musculus [1] was 153 s; in the assay filed under Mus musculus [2] it was below 101 s; in the assay on Mus musculus [3], <81 s and <210 s.
For `COc1cccc2c1CCC(=O)N2CCCN1CCN(c2cccc(Cl)c2)CC1.CS(=O)(=O)O.O`, the Time is given as 199 s in the assay on Mus musculus [4], below 138 s in the assay with Mus musculus [6] and below 140 s in the assay on Mus musculus [7]. The Sleeping time in the assay listed under Mus musculus [5] was 613 s; with Mus musculus [8], below 414 s. Further, the RRT in the assay filed under Mus musculus [1] is recorded as 165 s; in the assay filed under Mus musculus [2] it was below 49 s.
Take `CN(C)CCCN1c2ccccc2CCc2ccccc21` [IMIPRAMINE]: the RRT in the assay filed under Mus musculus [1] is 177 s; in the assay filed under Mus musculus [2], 290 s. The Time in the assay with Mus musculus [9] is on record as 178 s; in the assay on Mus musculus [10], 198 s; in the assay with Mus musculus [11], 122 s; in the assay on Mus musculus [12] it was 158 s; in the assay on Mus musculus [13] it was below 109 s; in the assay on Mus musculus [14], 160 s.
